Assays:
[1] = test system: HCT-116; assay: Cytostatic activity against human HCT116 cells after 5 days by SRB assay; format: functional; settings: HCT-116, 120 h
How it was run: (§1)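 Cells seeded in RPMI (colon, breast, lung lines), MEM (Du145) or F12K (PC3) with 10% FBS, 37 °C overnight. Day-zero plates fixed with cold 10% TCA. Compounds added as 5-fold serial dilutions for 5 days. Fixed, stained with 0.057% SRB in 1% acetic acid, dye solubilized in 10 mM Tris pH 10.5, A500 read. Growth % corrected for day-0 OD; GIC₅₀ from sigmoidal fit.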

[2] = Cytostatic activity against human Hs578 cells after 5 days by SRB assay; format: functional; settings: Hs578, 120 h; how it was run: as §1
[3] = test system: A549; assay: Cytostatic activity against human A549 cells after 5 days by SRB assay; format: functional; settings: A549, 120 h; how it was run: as §1
[4] = test system: HL-60; assay: Cytotoxicity against human HL60 cells after 3 days by XTT assay; format: functional, cell-based; settings: HL-60, 72 h
How it was run: (§2)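 Cell viability of CCRF-CEM, HL60 and HeLa cells measured by XTT assay after 72 h incubation with compounds. IC₅₀ taken as mean of 2–4 independent experiments.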

[5] = test system: CCRF-CEM; assay: Cytotoxicity against human CCRF-CEM cells after 3 days by XTT assay; format: functional, cell-based; settings: 72 h; how it was run: as §2
[6] = test system: DU-145; assay: Cytostatic activity against human DU145 cells after 5 days by SRB assay; format: functional; settings: DU-145, 120 h; how it was run: as §1
[7] = Cytotoxicity against human HeLaS3 cells after 3 days by XTT assay; format: functional, cell-based; settings: HeLa S3, 72 h

Row | SMILES | GI50 [1] [nM] | GI50 [2] [nM] | GI50 [3] [nM] | IC50 [4] [nM] | IC50 [5] [nM] | GI50 [6] [nM] | IC50 [7] [nM]
1 | OC[C@H]1O[C@@H](n2cc(F)c3c(-c4cc[nH]c4)ncnc32)[C@H](O)[C@@H]1O | 250 | 360 | 130 | 1900 | 930 | 10 | 8900
2 | OC[C@H]1O[C@@H](n2cc(Cl)c3c(-c4ccsc4)ncnc32)[C@H](O)[C@@H]1O | 100 | 110 | 380 | 1600 | 1000 | 18 | 340
3 | OC[C@H]1O[C@@H](n2cc(Cl)c3c(-c4ccccc4)ncnc32)[C@H](O)[C@@H]1O | 1400 | > 10000 | 2500 | 1200 | 910 | 140 | 420
4 | OC[C@H]1O[C@@H](n2ccc3c(Cc4ccccc4)ncnc32)[C@H](O)[C@@H]1O | > 10000 | > 10000 | > 10000 | > 10000 | 3800 | > 10000 | > 7500
5 | OC[C@H]1O[C@@H](n2cc(F)c3c(-c4c[nH]cn4)ncnc32)[C@H](O)[C@@H]1O | > 10000 | 2100 | > 10000 |  | 1800 | 890 | 12200
6 | OC[C@H]1O[C@@H](n2cc(F)c3c(-c4ccoc4)ncnc32)[C@H](O)[C@@H]1O | 18 | 180 | 60 | 2000 | 1000 | 5 | 170
7 | OC[C@H]1O[C@@H](n2cc(F)c3c(-c4nccs4)ncnc32)[C@H](O)[C@@H]1O | 1300 | 570 | 900 | 1000 | 550 | 24 | 3100
8 | OC[C@H]1O[C@@H](n2cc(F)c3c(-c4ccsc4)ncnc32)[C@H](O)[C@@H]1O | 140 | 810 | 380 | 4900 | 560 | 66 | 210
9 | OC[C@H]1O[C@@H](n2ccc3c(-c4ccccn4)ncnc32)[C@H](O)[C@@H]1O | > 10000 | > 10000 | 4900 | > 40000 | 1500 | 390 | 
10 | OC[C@H]1O[C@@H](n2cc(Cl)c3c(-c4ccoc4)ncnc32)[C@H](O)[C@@H]1O | 2000 | 1600 | 1100 | 2500 | 1100 | 54 | 2700
11 | OC[C@H]1O[C@@H](n2ccc3c(-c4c[nH]cn4)ncnc32)[C@H](O)[C@@H]1O | 3700 | 1900 | 2600 |  | 710 | 94 | 3300
12 | OC[C@H]1O[C@@H](n2ccc3c(-c4ccc[nH]4)ncnc32)[C@H](O)[C@@H]1O | > 10000 | 1300 | > 10000 |  | 10000 | 630 | 
13 | OC[C@H]1O[C@@H](n2ccc3c(-c4ccc(F)cc4)ncnc32)[C@H](O)[C@@H]1O | > 10000 | 2500 | > 10000 | 52700 | 23200 | 730 | 2900
14 | OC[C@H]1O[C@@H](n2ccc3c(-c4ccsc4)ncnc32)[C@H](O)[C@@H]1O | 220 | 710 | 630 | > 40000 | 4000 | 32 | 
15 | OC[C@H]1O[C@@H](n2ccc3c(-c4ccn[nH]4)ncnc32)[C@H](O)[C@@H]1O | 7300 | 3900 | 3300 | 10100 | 910 | 410 | 1100
16 | COc1ccc(-c2ncnc3c2ccn3[C@@H]2O[C@H](CO)[C@@H](O)[C@H]2O)cc1 | > 10000 | > 10000 | > 10000 | > 10000 | 10900 | 1300 | > 10000
17 | OC[C@H]1O[C@@H](n2ccc3c(-c4nccs4)ncnc32)[C@H](O)[C@@H]1O | 480 | 290 | 410 | 1200 | 390 | 19 | 130
18 | OC[C@H]1O[C@@H](n2ccc3c(-c4ccc[se]4)ncnc32)[C@H](O)[C@@H]1O | 340 | 290 | 230 | 2800 | 1500 | 28 | 7400
19 | OCc1ncnc2c1ccn2[C@@H]1O[C@H](CO)[C@@H](O)[C@H]1O | 450 | 53 | 250 | 2200 | 450 | 30 | 350
20 | OC[C@H]1O[C@@H](n2ccc3c(-c4cccnc4)ncnc32)[C@H](O)[C@@H]1O | > 10000 | > 10000 | > 10000 | > 10000 | > 10000 | > 10000 | > 10000
21 | OC[C@H]1O[C@@H](n2ccc3c(-c4cn[nH]c4)ncnc32)[C@H](O)[C@@H]1O | 5700 | 3100 | 6200 |  | 1000 | 75 | 4100
22 | OC[C@H]1O[C@@H](n2ccc3c(-c4cc[nH]c4)ncnc32)[C@H](O)[C@@H]1O | 500 | 440 | 360 | 1200 | 280 | 30 | 260
23 | CCc1ncnc2c1ccn2[C@@H]1O[C@H](CO)[C@@H](O)[C@H]1O | 2600 | 4700 | 4400 | 5600 | 1250 | 1200 | 3600
24 | OC[C@H]1O[C@@H](n2cc(F)c3c(-c4ccccc4)ncnc32)[C@H](O)[C@@H]1O | > 10000 | > 10000 | > 10000 | > 40000 | 3100 | 580 | 2600
25 | OC[C@H]1O[C@@H](n2cc(F)c3c(-c4ccc[nH]4)ncnc32)[C@H](O)[C@@H]1O | 450 | 310 | 190 | 3300 | 410 | 9 | 230
26 | OC[C@H]1O[C@@H](n2cc(Cl)c3c(-c4cccs4)ncnc32)[C@H](O)[C@@H]1O | 270 | 1600 | 380 | 5500 | 2700 | 13 | 28200
27 | OC[C@H]1O[C@@H](n2ccc3c(-c4ccccc4)ncnc32)[C@H](O)[C@@H]1O | > 10000 | > 10000 | > 10000 |  | 4000 | 1100 | > 40000

From ChEMBL document CHEMBL1156780, “6-(Het)aryl-7-deazapurine ribonucleosides as novel potent cytostatic agents” (J Med Chem, 2010)
